Measurements reported in the array DNA melting data of Ke et al. (doi:10.1101/2024.01.08.574731).

Experiments:
[1] = melting temperature; fluorescence melt of hairpins on a sequencing array, two-state fit, raised by 9.35 °C to match UV melts; conditions: sodium 0.088 M
Summary of the method: (§1)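 To match UV melts, fitted temperatures were raised by 9.35 °C. These fits were bootstrapped two-state models that gave melting temperature and folding enthalpy, combined by inverse variance over four replicates. The input was normalised Cy3 fluorescence of library hairpins with annealed Cy3 and quencher oligos on a sequenced MiSeq flow cell, imaged in 50 mM Na-HEPES pH 8.0, 25 mM NaCl in 2.5 °C steps up to 60 °C.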

[2] = folding enthalpy; higher = less favourable; fluorescence melt of hairpins on a sequencing array, two-state fit; conditions: sodium 0.088 M
Summary of the method: as §1

Sequence	Tm [1] [°C]	folding enthalpy [2] [kcal/mol]
GCAGGGCGAAAGCCCCGC ((.((((....)))).))	62.8	-14.5
GCAGGGCGAAAGCCGGGC ((..(((....)))..))	56.9	-17.4
GCAGGGCGAAAGCCTCGC ((..(((....)))..))	52	-16.4
GCAGGGCGAAAGCGCGGC ((.(.((....)).).))	62.9	-29.2
GCAGGGGGAAACCCCTAC (.(((((....))))).)	35.4	-14.2
GCAGGGGGAAACTCCTGC (((((.(....).)))))	57.6	-43.4
GCAGTAACGAAAGTTTGC (((..(((....))))))	37.6	-21.9
GCAGTAGCGAAAGCTTGC (((..(((....))))))	45	-17.8
GCAGTAGGAAACTACCGC ((.((((....)))).))	41	-22.5
GCAGTAGGAAACTACTAC (.(((((....))))).)	32.2	-17.2
GCAGTCGAAAGACAATGC ((((((....)))..)))	44.4	-20.1
GCAGTCGAAAGACAGTGC ((((((....)))..)))	45.1	-18.4
GCAGTCGAAAGACGATGC ((((((....)))..)))	46.5	-18
GCAGTCGAAAGACTGTGC ((((((....)))..)))	55.3	-18.3
GCAGTGAAAACTGC (((((....)))))	61.2	-28.1
GCAGTGCGAAAGCAGGGC ((..(((....)))..))	58.4	-21.6
GCAGTGCGAAAGCATAGC ((..(((....)))..))	55.4	-15.8
GCAGTGCGAAAGCCATGC (((..((....))..)))	51.1	-16.4
GCAGTGCGAAAGCGGTGC (((..((....))..)))	63.9	-39.5

Sequence	Tm [1] [°C]	folding enthalpy [2] [kcal/mol]
GCAGTGGGAAACCACCGC ((.((((....)))).))	48.8	-23.4
GCAGTGGGAAACCGCTGC ((((.((....)).))))	62.1	-49.4
GCAGTTGGAAACAACTGC (((((((....)))))))	62.5	-63.5
GCAGTTGGAAACAGCTGC ((((.((....)).))))	54.5	-31.9
GCAGTTGGAAACGACTGC (((((.(....).)))))	55.3	-39.5
GCATAACGAAAGTTGTGC (((.(((....))).)))	54.7	-54.7
GCATAACGAAAGTTTGC (((.(((....))))))	46	-25.8
GCATAACGAAAGTTTTGC (((.(((....))).)))	48.8	-30.7
GCATAAGAAATTATGC ((((((....))))))	46.3	-28.6
GCATACCGAAAGGTTTGC (((.(((....))).)))	54.4	-42.2
GCATACGAAAGTAAATGC ((((((....)))..)))	42.6	-30
GCATACGAAAGTAAGTGC ((((((....)))..)))	34.5	-21.4
GCATACGAAAGTATTTGC ((((((....)))..)))	32.9	-17.1
GCATAGACGAAAGTCTGC (((..(((....))))))	46.3	-15.5
GCATAGCGAAAGCAACGC ((.(.((....)).).))	35.6	-12
GCATAGCGAAAGCATTGC (((..((....))..)))	50.7	-18.4
GCATAGCGAAAGCCCTGC (((..((....))..)))	29.5	-7.04
GCATAGCGAAAGCGACGC ((.(.((....)).).))	63.7	-34.1
